In ChEMBL document CHEMBL2093137, “WHO-TDR NTD Screening”:
Converted amounts (≈) assume the structure as drawn.

Key:
Trypanosoma cruzi = test: WHO-TDR: Chagas disease; format: functional, organism-based, Homo sapiens; conditions: MRC5
Outline: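 Intracellular amastigotes of the Trypanosoma cruzi Tulahuen CL2 beta-galactosidase strain, grown in MRC-5SV2 human lung fibroblast host cells, were tested in a whole-organism screen. The compounds came from a 10,000-member diverse Life Chemicals library that had been filtered for drug-likeness and reactive groups. Previously published standard procedures were followed, with a reference drug as positive control, and potency is reported as IC50.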

Leishmania infantum = test: WHO-TDR: Leishmaniasis; format: functional, organism-based, Mus musculus; conditions: Macrophage
Outline: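 IC50 values describe antiparasitic potency in this whole-organism screen. Leishmania infantum MHOM/MA(BE)/67 amastigotes were tested inside murine peritoneal macrophages against a 10,000-compound diverse Life Chemicals library. A reference drug served as positive control.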

Brugia malayi [1] = test: (§1) WHO-TDR: Lymphatic Filariasis; format: functional; parameters: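 tested at 10 µM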
Outline: (§2)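 Following previously published standard procedures, compounds were tested on whole Brugia malayi microfilariae, with reference drugs as positive controls. They came from a diverse Life Chemicals collection of 10,000 compounds filtered for drug-likeness and reactive groups. Results appear as percent inhibition and as IC50.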

[2] = WHO-TDR: Cytotoxicity; format: toxicity, cell-based; conditions: human, MRC5 cells
Brugia malayi [3] = test: as §1; format: functional, organism-based; outline: as §2
[4] = test system: Trypanosoma brucei brucei; test: WHO-TDR: Human African Trypanosomiasis (HAT); format: functional, organism-based; conditions: Squib-427
Outline: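 Following previously published standard procedures, with reference drugs as positive controls, a whole-organism assay was run against bloodstream-form Trypanosoma brucei, Squib 427 strain. The compounds, 10,000 in all, came from a diverse Life Chemicals library filtered for drug-likeness and reactive groups. Reported values are IC50 for antiparasitic potency.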

Plasmodium falciparum K1 = test: WHO-TDR: Malaria; format: functional, organism-based, Homo sapiens; conditions: Erythrocyte
Outline: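 Life Chemicals supplied the diverse library of 10,000 compounds, which had been filtered for drug-likeness and reactive groups. Each was screened against the K1 strain of Plasmodium falciparum at its intra-erythrocytic stage in human red blood cells, using previously published standard procedures and a reference drug as positive control. The table reports IC50 for antiplasmodial potency.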

Schistosoma mansoni = test: WHO-TDR: Schistosomiasis; format: functional; parameters: concentration or dose not given beside the values
Outline: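 Activity appears as percent inhibition and as IC50. The underlying screen tested a diverse library of 10,000 compounds, supplied by Life Chemicals, on whole larval and/or adult worms of the Puerto Rican strain of Schistosoma mansoni.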

Brugia malayi [5] = test: as §1; format: functional; parameters: concentration or dose not given beside the values; outline: as §2; remark: listed apart in the source
Onchocerca lienalis = test: (§3) WHO-TDR: Onchocerciasis; format: functional; parameters: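 at 12.5 µM on microfilariae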
Outline: (§4)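 Following previously published standard procedures, with reference drugs as positive controls, a diverse Life Chemicals library was tested on whole Onchocerca ochengi or Onchocerca lienalis microfilariae. The library held 10,000 compounds filtered for drug-likeness and reactive groups. Activity is recorded both as percent inhibition and as IC50.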

Onchocerca ochengi = test: as §3; format: functional; parameters: concentration or dose not given beside the values; outline: as §4;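 further: at 12.5 µM on microfilariae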

Row | IC50 (Leishmania infantum) | IC50 (Brugia malayi [3]) | IC50 [4] | IC50 (Plasmodium falciparum K1) | Compound | IC50 (Trypanosoma cruzi) | % Inhibition (Brugia malayi [1]) | IC50 [2] | % Inhibition (Schistosoma mansoni) | % Inhibition (Brugia malayi [5]) | % Inhibition (Onchocerca lienalis) | % Inhibition (Onchocerca ochengi)
1 | 4.26 µg/mL (≈ 9.71 µM) | 1.49 µM | > 13.2 µg/mL | > 13.2 µg/mL | O=C(COc1ccc(Cl)cc1Cl)Nc1nnc(C23CC4CC(CC(C4)C2)C3)s1 | > 13.2 µg/mL | 100% | > 13.2 µg/mL | 0% | 0% | 0% | –
2 | > 13.3 µg/mL | 3.58 µM | > 13.3 µg/mL | > 13.3 µg/mL | O=C(CSc1nnc(NC(=O)C2CCCCC2)s1)Nc1ccccc1C(F)(F)F | > 13.3 µg/mL | 100% | > 13.3 µg/mL | 0% | 0% | 0% | –
3 | > 16 µg/mL | 5.95 µM | > 16 µg/mL | > 16 µg/mL | COc1ccc(C(=O)Nc2nnc(SCC(=O)Nc3cc(C(F)(F)F)ccc3Cl)s2)cc1OC | > 16 µg/mL | 100% | > 16 µg/mL | 0% | 0% | 26.67% | –
4 | 4.23 µg/mL (≈ 9.71 µM) | 6.3 µM | > 13.1 µg/mL | > 13.1 µg/mL | O=C(CSc1nnc(NC(=O)C23CC4CC(CC(C4)C2)C3)s1)Nc1nccs1 | > 13.1 µg/mL | 100% | > 13.1 µg/mL | 0% | 33.33% | 33.34% | –
5 | > 13.1 µg/mL | 1.77 µM | > 13.1 µg/mL | > 13.1 µg/mL | COc1cccc(C(=O)Nc2nnc(SCc3ccc(Br)cc3)s2)c1 | > 13.1 µg/mL | 100% | > 13.1 µg/mL | 0% | 33.33% | 0% | –
6 | > 11.1 µg/mL | 6.05 µM | 3.67 µg/mL (≈ 9.95 µM) | > 11.1 µg/mL | CCOC(=O)c1ccc(NC(=O)CSc2c(C)[nH]c3ccccc23)cc1 | 3.49 µg/mL (≈ 9.49 µM) | 100% | > 11.1 µg/mL | 0% | 0% | 46.7% | –
7 | 5.29 µg/mL (≈ 9.71 µM) | 4.37 µM | > 17.4 µg/mL | > 16.3 µg/mL | CCOC(=O)c1c(NC(=O)CSc2nc3c([nH]c4ccccc43)c(=O)n2-c2ccccc2)sc2c1CCC2 | > 16.3 µg/mL | 100% | > 16.3 µg/mL | 0% | 25% | 0% | –
8 | > 10.1 µg/mL | 6.15 µM | > 10.1 µg/mL | > 10.1 µg/mL | COC(=O)c1ccc(CSc2ccc(NC(=O)C(C)C)nn2)o1 | > 10.1 µg/mL | 100% | > 10.1 µg/mL | 0% | 0% | – | 0%

Second part, the compound before the results:

Row | Compound | IC50 (Leishmania infantum) | IC50 (Brugia malayi [3]) | IC50 [4] | IC50 (Plasmodium falciparum K1) | IC50 (Trypanosoma cruzi) | % Inhibition (Brugia malayi [1]) | IC50 [2] | % Inhibition (Schistosoma mansoni) | % Inhibition (Brugia malayi [5]) | % Inhibition (Onchocerca lienalis) | % Inhibition (Onchocerca ochengi)
9 | O=C(O)CCC(=O)Nc1ccc(Br)cc1 | > 8.16 µg/mL | 6.6 µM | > 8.16 µg/mL | > 8.16 µg/mL | > 8.16 µg/mL | 100% | > 8.16 µg/mL | 0% | 0% | 0% | –
10 | O=C(Nc1nccs1)c1ccc2c(c1)CCCC2 | > 7.75 µg/mL | 5.19 µM | > 7.75 µg/mL | > 7.75 µg/mL | > 7.75 µg/mL | 100% | > 7.75 µg/mL | 0% | 25% | 0% | –
11 | O=C(Nc1nc(-c2ccccn2)cs1)c1ccc2c(c1)CCCC2 | > 10.1 µg/mL | 1.91 µM | > 10.1 µg/mL | 9.24 µg/mL (≈ 27.5 µM) | > 10.1 µg/mL | 100% | > 10.1 µg/mL | 12.5% | 50% | 60% | –
12 | O=C(Nc1nc(-c2ccccn2)cs1)c1ccc2ncsc2c1 | 3.21 µg/mL (≈ 9.49 µM) | 2.02 µM | 2.36 µg/mL (≈ 6.99 µM) | 1.52 µg/mL (≈ 4.49 µM) | 0.345 µg/mL (≈ 1.02 µM) | 100% | 3.63 µg/mL (≈ 10.7 µM) | 0% | 40% | 66.7% | –
13 | CCN1CCc2c(sc(NC(=O)c3ccc(S(=O)(=O)N4CC5(C)CC4CC(C)(C)C5)cc3)c2C(N)=O)C1 (centres undefined) | 5.29 µg/mL (≈ 9.71 µM) | 3.54 µM | 3.82 µg/mL (≈ 7.01 µM) | 5.59 µg/mL (≈ 10.3 µM) | 3.2 µg/mL (≈ 5.88 µM) | 100% | 3.41 µg/mL (≈ 6.26 µM) | 0% | 0% | 6.7% | –
14 | COC(=O)c1ccc(COc2cccc3c2CCN(Cc2ccc(Cl)cc2)C3=O)o1 | > 12.8 µg/mL | 4.61 µM | 0.772 µg/mL (≈ 1.81 µM) | 4.84 µg/mL (≈ 11.4 µM) | 3.19 µg/mL (≈ 7.49 µM) | 100% | > 12.8 µg/mL | 0% | 12.5% | 20% | –
15 | COc1ccc(-c2nnc(NC(=O)c3ccc(S(=O)(=O)N4CC(C)OC(C)C4)cc3)o2)c(OC)c1 (centres undefined) | 4.88 µg/mL (≈ 9.71 µM) | 3.22 µM | > 15.1 µg/mL | 10.6 µg/mL (≈ 21.1 µM) | 4.91 µg/mL (≈ 9.78 µM) | 100% | > 15.1 µg/mL | 0% | 25% | 66.7% | –
16 | Cc1[nH]c2ccccc2c1SCCNC(=O)c1c(-c2ccccc2Cl)noc1C | > 12.8 µg/mL | 4.49 µM | > 13.6 µg/mL | > 12.8 µg/mL | > 12.8 µg/mL | 100% | > 12.8 µg/mL | 0% | 25% | 20% | –
17 | COc1ccccc1C(=O)NCCSc1c(-c2ccccc2)[nH]c2ccccc12 | > 12.1 µg/mL | 4.61 µM | 4.03 µg/mL (≈ 10 µM) | 5.19 µg/mL (≈ 12.9 µM) | 2.91 µg/mL (≈ 7.24 µM) | 100% | > 12.1 µg/mL | 0% | 25% | 0% | –
18 | CCCCc1ccc(NC(=O)CSc2nccn2-c2ccccc2)cc1 | > 11 µg/mL | 4.31 µM | > 11.7 µg/mL | > 11 µg/mL | 3.22 µg/mL (≈ 8.81 µM) | 100% | > 11 µg/mL | 0% | 25% | 0% | –
19 | CCOC(=O)c1sc(NC(=O)C(C)Sc2ncnc3ccccc23)c(C(=O)OCC)c1C (centres undefined) | > 14.2 µg/mL | 4.36 µM | > 14.2 µg/mL | > 14.2 µg/mL | > 14.2 µg/mL | 100% | > 14.2 µg/mL | 0% | 0% | – | –
20 | O=C(Cc1cc(-c2ccc(Cl)cc2)on1)Nc1cccnc1 | > 9.41 µg/mL | 1.77 µM | > 9.41 µg/mL | > 9.41 µg/mL | 2.25 µg/mL (≈ 7.18 µM) | 100% | 1.19 µg/mL (≈ 3.8 µM) | 0% | 0% | – | 75%
21 | CCn1ccc(C(=O)Nc2nc(-c3cc(Cl)ccc3Cl)cs2)n1 | > 11 µg/mL | 5.18 µM | 3.52 µg/mL (≈ 9.6 µM) | > 11 µg/mL | > 11 µg/mL | 100% | > 11 µg/mL | 50% | 0% | – | 50%
